ChEMBL document CHEMBL1909522, “Inhibitory effect on NO production of phenolic compounds from Myristica fragrans” (Bioorg Med Chem Lett, 2011)
pIC50: −log10 of the molar value. Calls of active or inactive are those of the source. The calls are words filed in the database; no cut-off is given here.

Legend:
[1] = test system: RAW264.7; experiment: Antiinflammatory activity in mouse RAW264.7 cells assessed as inhibition of LPS-induced NO production after 24 hrs by Griess reagent method; assay type: functional, cell-based; conditions: RAW264.7, 24 h
Summary of the method: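 RAW264.7 cells (1 × 10^5 per well) stimulated with 1 µg/mL LPS for 24 h with or without test compounds (0.5–25 µM). Nitrite in culture supernatant measured by Griess reaction as NO marker. IC50 relative to vehicle control; average of three repeated experiments.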

[2] = test system: RAW264.7; experiment: Antiinflammatory activity in mouse RAW264.7 cells assessed as inhibition of LPS-stimulated COX2 expression after 18 hrs by immunoblot analysis; assay type: functional, cell-based
Summary of the method: (§1)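 RAW264.7 cells pretreated 30 min with compound (0, 1, 3, 10 µM), then stimulated with LPS 1 µg/mL for 18 h. Lysates in Tris-HCl pH 7.5/NP-40 buffer with protease/phosphatase inhibitors; 50 µg protein per lane on SDS-PAGE, PVDF transfer, antibody probing, ECL detection. Densitometry normalized to α-tubulin; mean ± S.D.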

[3] = test system: RAW264.7; experiment: Antiinflammatory activity in mouse RAW264.7 cells assessed as inhibition of LPS-stimulated iNOS expression after 18 hrs by immunoblot analysis; assay type: functional, cell-based; summary of the method: as §1
[4] = test system: RAW264.7; experiment: Cytotoxicity against mouse RAW264.7 cells assessed as cell viability at 50 uM after 24 hrs by MTT assay; assay type: cell-based; conditions: raw264.7, 24 h
Summary of the method: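 Cells remaining after the Griess step, with or without LPS (1 µg/mL) and compound at 50 µM for 24 h, assessed by MTT colorimetric assay for viability.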

[5] = test system: RAW264.7; experiment: Antiinflammatory activity in mouse RAW264.7 cells assessed as inhibition of LPS-stimulated alpha-tubulin expression at 0.1 to 10 uM after 18 hrs by immunoblot analysis; assay type: functional, cell-based

SMILES	pIC50 [1]	inhibition [2]	inhibition [3]	Activity [4]	inhibition [5]
C=CCc1cc(OC)c(O[C@H](C)[C@@H](OC(C)=O)c2ccc(OC)c(OC)c2)c(OC)c1	4.61	–	–	–	–
O=C(CCCCCCCCc1ccc(O)c(O)c1)c1c(O)cccc1O [MALABARICONE C]	5.64	Dose-dependent effect	Dose-dependent effect	Non-toxic	inactive
COc1cc(CC[C@H](O)c2ccc(O)cc2O)ccc1O	< 4.30	–	–	Non-toxic	–
Oc1ccc([C@@H](O)CCc2ccc3c(c2)OCO3)c(O)c1	< 4.30	–	–	Non-toxic	–
COc1cc(C[C@@H](C)[C@H](C)c2cc(O)c(O)c(OC)c2)ccc1O	4.49	–	–	Non-toxic	–
CC1=C(O)C(=O)C=C2C1=CC=C1[C@@]2(C)CC[C@@]2(C)[C@@H]3C[C@](C)(C(=O)O)CC[C@]3(C)CC[C@]12C [CELASTROL]	6.00	–	–	–	–
C/C=C/c1ccc(O[C@H](C)[C@@H](O)c2ccc(O)c(OC)c2)c(OC)c1	4.60	–	–	Non-toxic	–
C=CCc1cc(OC)c(O[C@H](C)[C@@H](O)c2ccc(OC)c(OC)c2)c(OC)c1	< 4.30	–	–	Non-toxic	–
